Assay results published in ChEMBL document CHEMBL1123418, “N-imidazolylchroman-4-ones, N-imidazolyl-1-tetralones, and their alcohols as hypolipemic agents raising high-density lipoproteins” (1986).

Key:
[1] = tested on: Rattus norvegicus; experiment: Percent change in high density lipoproteins cholesterol concentration in serum from hypercholesterolemic rats at dose 50 mg/kg (po); assay type: functional
Outline: (§1)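 Rats were fed 1.5% cholesterol/0.5% cholic acid diet for 7 days, with compounds given by gavage over the last 4 days as a 0.5% Methocel suspension (0.5 mL/100 g). Rats were fasted overnight, killed on day 8 and bled under light CO₂ anesthesia. HDL was isolated by heparin-MnCl₂ precipitation (8000 rpm, 15 min, 4 °C). Total and HDL cholesterol were measured enzymatically-colorimetrically; % change vs control.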

[2] = tested on: Rattus norvegicus; experiment: Percent increase in liver weight in rats when administered perorally; assay type: functional
[3] = tested on: Rattus norvegicus; experiment: Percent change in total cholesterol concentration in serum from hypercholesterolemic rats at dose 45 mg/kg (po); assay type: functional
[4] = tested on: Rattus norvegicus; experiment: Percent change in total cholesterol concentration in serum from hypercholesterolemic rats at dose 25 mg/kg (po); assay type: functional; outline: as §1
[5] = tested on: Rattus norvegicus; experiment: Percent change in high density lipoproteins cholesterol concentration in serum from hypercholesterolemic rats at dose 25 mg/kg (po); assay type: functional; outline: as §1
[6] = tested on: Rattus norvegicus; experiment: Percent change in total cholesterol concentration in serum from hypercholesterolemic rats at dose 50 mg/kg (po); assay type: functional
[7] = Compound was tested for Hepatic peroxisomal proliferation effect in male rats treated for 7 days at dose 50 mg/kg ratio of % liver weight to % body weight; assay type: functional
[8] = tested on: Rattus norvegicus; experiment: Compound was tested for its activity in diet-induced Hypercholesterolemic rats at dose 50 mg/kg after peroral administration palmitoyl-CoA oxidation activity(per mg) of protein; assay type: functional; details: route oral
[9] = tested on: Rattus norvegicus; experiment: Compound was tested for Hepatic peroxisomal proliferation effect in male rats treated for 7 days at dose 50 mg/kg concentration of hepatic proteins(mg/g) in liver; assay type: functional, organism-based; design: dose 50 mg/kg
[10] = tested on: Rattus norvegicus; experiment: Compound was tested for Hepatic peroxisomal proliferation effect in male rats treated for 7 days at dose 50 mg/kg protein; assay type: functional
[11] = tested on: Rattus norvegicus; experiment: Compound was tested for its activity in diet-induced Hypercholesterolemic rats at dose 50 mg/kg after peroral administration carnitine acetyl transferase activity(per mg) of protein; assay type: functional; details: route oral
[12] = tested on: Rattus norvegicus; experiment: Compound was tested for Enzyme induction effect in male rats treated for 5 days at dose 50 mg/kg aniline p-hydroxylase activity(per g) of liver; assay type: functional
Outline: (§2)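 Male OFA-ICO SD rats were dosed orally for 5 days, with test compounds at 50 mg/kg/day and sodium phenobarbital at 75 mg/kg/day. Liver was homogenized in 1.15% KCl-0.01 M phosphate, pH 7.5. Microsomes were spun from the 9000g supernatant at 105000g and assayed for protein, cytochrome P-450, aniline p-hydroxylation (µmol p-aminophenol/20 min) and aminopyrine N-demethylation (µmol HCHO/5 min). Liver/body weight was also recorded. Mean ± SEM of four rats; Dunnett's test.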

[13] = tested on: Rattus norvegicus; experiment: Compound was tested for Enzyme induction effect in male rats treated for 5 days at dose 50 mg/kg concentration of microsomal proteins (mg/g) of liver; assay type: functional, organism-based; design: dose 50 mg/kg; outline: as §2
[14] = tested on: Rattus norvegicus; experiment: Compound was tested for Hepatic peroxisomal proliferation effect in male rats treated for 7 days at dose 50 mg/kg carnitine acetyl transferase activity(per mg) of protein; assay type: functional
Outline: (§3)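 Male OFA-ICO SD rats received oral doses of 50 mg/kg/day for 1 week. Liver was homogenized in 0.25 M sucrose-0.01 M phosphate-0.1% ethanol, pH 7, then diluted in incubation buffer with 0.1% Triton X-100 and centrifuged. Supernatants were assayed for catalase (K, sec⁻¹), carnitine acetyltransferase (nmol CoASH/min) and cyanide-insensitive palmitoyl-CoA oxidation (nmol NAD⁺ reduced/min). Mean ± SEM of three rats; Dunnett's test.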

[15] = tested on: Rattus norvegicus; experiment: Compound was tested for Enzyme induction effect in male rats treated for 5 days at dose 50 mg/kg aminopyrine N-demethylase activity (per g) of liver; assay type: functional; outline: as §2
[16] = Compound was tested for Enzyme induction effect in male rats treated for 5 days at dose 50 mg/kg; ratio of % liver weight to % body weight; assay type: functional; outline: as §2
[17] = tested on: Rattus norvegicus; experiment: Percent increase in liver weight in rats when a 50 mg/Kg dose was administered; assay type: functional
[18] = species: Rattus norvegicus; experiment: Compound was tested in vitro for inhibition of Cholesterol biosynthesis in rat liver slices, % inhibition of [14C]-acetate incorporation in cholesterol at 2 e10-4 concentration; assay type: functional
Outline: (§4)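 Liver slices (250 mg) from fed male rats were incubated in Krebs-Ringer bicarbonate, pH 7.4, with 4 mM [2-¹⁴C]acetate under 95% O₂-5% CO₂. Compounds were tested at a final 2 × 10⁻⁴ M, or 5 × 10⁻⁵ M for one compound. ¹⁴C incorporation into cholesterol and into petroleum-ether-soluble nonsaponifiable neutral lipids gave % inhibition; mean of four determinations.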

[19] = tested on: Rattus norvegicus; experiment: Compound was tested for Hepatic peroxisomal proliferation effect in male rats treated for 7 days at dose 50 mg/kg palmitoyl-CoA oxidation activity(per mg) of protein; assay type: functional; outline: as §3
[20] = tested on: Rattus norvegicus; experiment: Compound was tested for Hepatic peroxisomal proliferation effect in male rats treated for 7 days at dose 50 mg/kg catalase activity (per mg) of protein; assay type: functional; outline: as §3
[21] = tested on: Rattus norvegicus; experiment: Compound was tested for Enzyme induction effect in male rats treated for 5 days at dose 50 mg/kg concentration of cytochrome […]( mmol/mg) of protein; assay type: functional; outline: as §2
[22] = tested on: Rattus norvegicus; experiment: Percent change in triglyceride concentration in serum from normocholesterolemic rats at dose 50 mg/kg (po)
[23] = tested on: Rattus norvegicus; experiment: Percent change in low density lipoproteins cholesterol concentration in serum from normocholesterolemic rats at dose 50 mg/kg (po)
[24] = species: Rattus norvegicus; experiment: Compound was tested in vitro for inhibition of Cholesterol biosynthesis in rat liver slices, % inhibition of [14C]acetate incorporation in neutral lipids at 2 e10-4 concentration; assay type: functional; outline: as §4
[25] = Percent change in high density lipoprotein cholesterol
[26] = tested on: Rattus norvegicus; experiment: Percent change in total cholesterol concentration in serum from hypercholesterolemic rats at dose 37 mg/kg (po); assay type: functional
[27] = tested on: Rattus norvegicus; experiment: Percent change in high density lipoproteins cholesterol concentration in serum from hypercholesterolemic rats at dose 37 mg/kg (po); assay type: functional; outline: as §1
[28] = tested on: Rattus norvegicus; experiment: Percent change in high density lipoproteins cholesterol concentration in serum from hypercholesterolemic rats at dose 45 mg/kg (po); assay type: functional; outline: as §1

SMILES	Change [1]	Change [2]	Change [6]	further results
Cc1cc(Br)c2c(c1)C(=O)C(n1ccnc1)CO2 (configuration not stated)	21%	7%	–	Change [3]: -15%
CCCc1cc2c(cc1O)OC(C)C(n1ccnc1)C2=O (configuration not stated)	–	8%	–	Change [4]: -15%; Change [5]: 28%
O=C1c2cc([N+](=O)[O-])ccc2CCC1n1ccnc1 (configuration not stated)	23%	5%	-16%	–
COc1ccc2c(c1)C(=O)C(n1ccnc1)CO2 (configuration not stated)	88%	20%	-21%	–
CCC1(c2ccccc2)C(=O)NC(=O)NC1=O [PHENOBARBITAL]	–	–	–	Ratio [7]: 4.32%; Activity [8]: 1.15; Concentration [9]: 40.6; Activity [10]: 1.92; Activity [11]: 4.2
COc1cc(Br)c2c(c1)C(=O)C(n1ccnc1)CO2 (configuration not stated)	64%	6%	14%	–
COC1c2cc(Cl)ccc2OCC1n1ccnc1 (racemic)	-7%	15%	8%	–
O=C1c2cc(Cl)ccc2OCC1n1ccnc1 (configuration not stated)	–	28%	–	Activity [12]: 0.93; Ratio [7]: 4.36%; Concentration [13]: 42.5; Concentration [9]: 216; Activity [14]: 2.9; Activity [15]: 2.98; Ratio [16]: 4.4%; Change [17]: 34%; Inhibition [18]: 0%; Activity [19]: 4.1; Activity [20]: 42.1; Activity [21]: 2.46; Change [22]: -46%; Change [23]: -53%; Inhibition [24]: 0%; Percent change in HDL cholesterol [25]: 153
OC1c2cc(Cl)ccc2OCC1n1ccnc1 (trans isomer)	–	20%	–	Change ([1]; 50 mg/kg): 83%; Change ([6]; 50 mg/kg): -14%
COc1ccc2c(c1)OCC(n1ccnc1)C2=O (configuration not stated)	-1%	3%	11%	–
O=C1c2cc(Br)cc(Br)c2OCC1n1ccnc1 (configuration not stated)	171%	29%	-68%	–
O=C1c2ccc(-c3ccccc3)cc2OCC1n1ccnc1 (configuration not stated)	118%	22%	-48%	–
O=C1c2ccccc2OC(c2ccccc2)C1n1ccnc1 (configuration not stated)	-3%	5%	27%	–
CN(C)c1ccc2c(c1)C(=O)C(n1ccnc1)CC2 (configuration not stated)	–	11%	–	Change [26]: -37%; Inhibition [18]: 55%; Change [27]: 69%; Inhibition [24]: 0%
O=C1c2ccsc2CCC1n1ccnc1 (configuration not stated)	2%	–	17%	–
Cc1ccc2c(c1)C(=O)C(n1ccnc1)CO2 (configuration not stated)	32%	–	7%	–
CCCC1Oc2ccccc2C(=O)C1n1ccnc1 (configuration not stated)	–	20%	–	Change [28]: 53%; Change [3]: -4%
CC(C)(C)c1cc(Br)c2c(c1)C(=O)C(n1ccnc1)CO2 (configuration not stated)	57%	15%	-12%	–
O=C1c2ccccc2OCC1n1ccnc1 (configuration not stated)	4%	16%	34%	–
Clc1ccc2c(c1)C=C(n1ccnc1)CO2	25%	2%	-10%	–
O=C1c2cc(O)ccc2OCC1n1ccnc1 (configuration not stated)	-4%	3%	9%	–
CC1Oc2c(Br)cc(C(=O)O)cc2C(=O)C1n1ccnc1 (configuration not stated)	-11%	4%	-23%	–
